Many of the other results were omitted from the sample, so hits are more common in it than they were.
Candida biofilm – kills Candida albicans biofilms; C. albicans biofilm + clotrimazole, Alamar Blue; inhibition, % at 6 µM; 85,000 compounds, 0.14% hits;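 active = inhibition above 20%; inactive = inhibition below 20%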;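 also: preformed 24 hr biofilms exposed to compound for 48 hr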
D1 mod – D1 dopamine receptor (human) allosteric modulation. B-score at 10 µM. HEK293 D1, CRE-luciferase, dopamine EC30 potentiation; actives deviate in either direction. P21728. 58,000 compounds, 5.9% hits. AID 641;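 active = luminescence count or its row- and column-corrected plate score outside the 99.7% band of the plate's sample wells, on either side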
Target sequence (P21728 whole entry, looked up): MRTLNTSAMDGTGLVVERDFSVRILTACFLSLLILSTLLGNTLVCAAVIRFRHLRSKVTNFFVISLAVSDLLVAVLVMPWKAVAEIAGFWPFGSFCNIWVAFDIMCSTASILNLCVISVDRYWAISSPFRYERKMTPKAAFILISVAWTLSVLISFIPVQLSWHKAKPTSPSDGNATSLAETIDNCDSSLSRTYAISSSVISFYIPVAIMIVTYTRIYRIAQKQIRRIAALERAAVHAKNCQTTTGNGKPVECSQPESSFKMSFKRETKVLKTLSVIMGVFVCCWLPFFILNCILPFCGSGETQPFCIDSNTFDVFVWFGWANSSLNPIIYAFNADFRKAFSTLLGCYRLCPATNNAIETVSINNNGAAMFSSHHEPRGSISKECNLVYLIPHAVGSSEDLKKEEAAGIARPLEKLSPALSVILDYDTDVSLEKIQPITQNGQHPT
AP ELISA ortho – orthogonal test for alternative complement pathway inhibitors | Human serum alternative complement pathway, LPS-coated ELISA, C3 deposition; tested in compound mixtures | inhibition, % at 5 µM | 62,000 compounds, 0.08% hits | AID 1235;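 active = inhibition above 30% in each of the two pooled mixtures holding the compound, so the lower value exceeds 30%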
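Assay system: human serum alternative complement pathway, C3 deposition on LPS-coated wells; Dosing: 5 µM per compound in ten-compound mixtures; Detection: Anti-C3 ELISA, OD 450 nm; Buffer or medium: Mg2+-EGTA GVB++ buffer containing human serum at 1:15 dilution; Timing: 1 h at 37 °C; Replication: two different pools per compound.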
hDAT+cocaine – changed human dopamine transporter uptake under cocaine IC80 | Q01959 | LLC-PK1 hDAT cells, [14C]-dopamine uptake with cocaine IC80; actives deviate in either direction | B-score at 10 µM | 110,000 compounds, 1.3% hits | AID 449768;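 active = Z score or B-score, a plate-position-corrected score, falls beyond the plate's 99.7% confidence bounds, in either direction; inactive = both scores lie inside the 99.7% bounds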
MMP-13 inhibitor – blocks human MMP13 activity; P45452; MMP-13 fTHP FRET cleavage, Mca fluorescence; inhibition, % at 4 µM; 65,000 compounds, 0.07% hits;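 active = inhibition above the mean of compound-free control plate wells plus 3 SD, cut at about 14% in these data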
D1 mod confirm – confirmation of human D1 dopamine receptor allosteric modulators; HEK293 D1 CRE-luciferase, dopamine EC30 potentiation; hits give high values; 2,200 compounds, 88% hits; shares compounds with D1 mod; AID 642; luminescence at 10 µM;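 active = luminescence in either of two replicates above the same-plate mean plus 3 SD of the low-dose dopamine control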
D1 no dopamine – secondary test of D1 modulators: activity without dopamine; luminescence at 10 µM; 1,900 compounds, 0.8% hits; HEK293 D1 CRE-luciferase, luminescence, no dopamine; hits give high values; shares compounds with D1 mod; in the data active = luminescence above about 3900
Isoprot counter – alters isoproterenol CRE-luciferase response in HEK293 cells; shares compounds with D1 mod; HEK293 D1 CRE-luciferase, isoproterenol EC30 counter-screen; hits give high values; luminescence at 10 µM; 2,200 compounds, 63% hits; AID 647;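 active = luminescence in either replicate above plate mean of wells with a partly effective reference agonist dose plus 3 SD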;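 also: isoproterenol raises cAMP through native beta-adrenoceptor Gs so signal bypasses D1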
A number is an active result; . = inactive; / = not tested or not shown.

SMILES	Candida biofilm	D1 mod	AP ELISA ortho	hDAT+cocaine	MMP-13 inhibitor	D1 mod confirm	D1 no dopamine	Isoprot counter
Nc1nc(N)nc(-c2ccccc2O)n1	/	/	/	.	/	/	/	/
CCCCNC(=O)[C@@H]1CC=C[C@@H]2CCN(C3CC3)C(=O)[C@@H]21	/	/	/	.	/	/	/	/
CC[C@@H]1CC=C[C@H]2[C@H]1C(=O)N(Cc1ccccc1)[C@H]2c1cc(C)ccc1F	/	/	/	.	/	/	/	/
Cc1ccc(NC2c3ncccc3C(=O)N2C2CCCCC2)cc1C (stereo unspecified)	.	4.1	.	.	.	10752	.	6560
CC[C@@H](C(=O)n1nc(C)cc1C)[C@H](NS(=O)(=O)c1ccc(C)cc1)c1ccccc1	/	/	/	.	/	/	/	/
COc1ccc(C(=O)CSc2nc3nc(C)cc(C)n3n2)cc1OC	.	11	.	.	.	20980	.	6480
CCOC(=O)CCCSc1nc2sc(C)c(C)c2c(=O)[nH]1	.	2.9	.	.	.	6744	/	2704
COC(=O)C(C#N)c1nc2ccccc2nc1N1CCCC1 (stereo unspecified)	.	5.5	.	.	.	9832	/	2676
O=c1[nH]c2ccccc2n1CCC1CCCCC1	.	/	/	.	/	/	/	/
COCCN1C(=O)c2oc3ccccc3c(=O)c2C1c1ccc(OC)c(OC)c1 (stereo unspecified)	.	/	.	.	.	/	/	/
CCOC(=O)CN1C(=O)N[C@H](c2ccc(Br)cc2)C(C(C)=O)=C1C	/	/	/	.	/	/	/	/
Cc1csc(NC(=O)c2cc3c(s2)-c2ccccc2OC3)n1	.	.	.	.	.	/	/	/
CCOC(=O)c1cnn2c(C(F)F)cc(C3CC3)nc12	.	3.7	.	.	.	14020	.	3336
CN(C)c1ccc(N=Cc2ccco2)cc1	.	.	.	.	.	/	/	/
CCN(CC)C(=O)c1cnn(-c2ccccc2)c1NC(=O)c1cccs1	.	/	/	.	/	/	/	/
c1ccc(COc2ccc(Oc3nc(N4CCCCC4)nc(N4CCOCC4)n3)nn2)cc1	.	9.2	.	.	.	15844	.	5164
COC(=O)C1=NN(N=O)C2(CC(=O)N(c3cc(C)cc(C)c3)C2=O)C1 (stereo unspecified)	.	/	/	.	/	/	/	/
Cc1cc(C)nc(SCc2nnc(SCC(=O)Nc3nc(-c4ccccc4)cs3)n2C)n1	.	/	/	.	/	/	/	/
CCNc1nc(Oc2ccc(=O)n(-c3ccccc3)n2)nc(N2CCOCC2)n1	.	10	.	.	.	18936	.	4968
Clc1ccc(OCc2nnc3n2N=C(c2ccc4c(c2)OCCO4)CS3)c(Cl)c1	.	4	.	.	.	9040	.	3300
CCOc1ncccc1C(=O)Nc1ccc(Cl)cc1	/	2.5	.	.	.	12668	.	3184
COc1ccccc1NC(=O)c1ccc(-n2cccn2)nc1	/	/	/	.	/	/	/	/
COc1cc(S(=O)(=O)N2CCOCC2)ccc1NC(=O)CSc1nnc(N)s1	.	4.8	33	.	.	.	/	.
Cc1onc(-c2ccccc2Cl)c1C(=O)Nc1ccccc1N1CCOCC1	.	/	/	.	/	/	/	/
CCOC(=O)Cn1c2ccccc2c2nc3ccccc3nc21	.	4.8	.	.	.	14192	.	.
SMILES	Candida biofilm	D1 mod	AP ELISA ortho	hDAT+cocaine	MMP-13 inhibitor	D1 mod confirm	D1 no dopamine	Isoprot counter
CCN(Cc1ccccc1)C(c1cc2ccc(C)cc2[nH]c1=O)c1nnnn1CCOC (stereo unspecified)	.	/	/	.	/	/	/	/
Cc1nc2ccccc2c2nc(N)nn12	.	/	/	.	/	/	/	/
CC1(c2ccccc2)NC(=O)N(CC(=O)NC(=O)NC2CCCC2)C1=O (stereo unspecified)	.	.	.	.	.	/	/	/
CCCSc1nc2c(cnn2-c2ccc(C)cc2)c(=O)[nH]1	.	10	.	.	.	20136	.	3796
COc1ccc(/C=N/n2c(C)cc(C)c(C(N)=O)c2=O)cc1	.	/	/	.	/	/	/	/
C=CCNC(=O)N1C2=NC(C(=O)OC)=C(C(=O)OC)[C@@H]3N(Cc4ccccc4)c4ccccc4[C@]23C[C@H]1C(=O)OC	/	/	/	.	/	/	/	/
CCOC(=O)c1nnn(-c2nonc2N)c1-c1ccc(C)cc1	.	/	/	/	/	/	/	/
CSc1ccc(C2C(C#N)=C(N)N(c3ccccc3)C3=C2C(=O)CCC3)cc1 (stereo unspecified)	.	2.6	.	.	.	10676	.	.
CCOC(=O)C1C(=O)OC(C)(C)C1C(C)C(=O)c1ccccc1 (stereo unspecified)	.	/	/	.	/	/	/	/
CCc1ccc(C(=O)NCC2COc3ccccc3O2)o1 (stereo unspecified)	.	3.7	.	.	.	.	.	.
CCOC(=O)Cc1cc(OC)c(OC)cc1Cc1cc(OC)c(OC)cc1CC(=O)OCC	/	/	/	.	/	/	/	/
COc1cccc(-n2c(SC3CCOC3=O)nc3ccccc3c2=O)c1 (stereo unspecified)	.	13.5	.	.	.	13364	.	4456
Nc1nc2c3ccccc3nc(Cc3ccccc3)n2n1	.	16	.	.	.	11064	.	3752
O=C(Nc1ccccc1C(F)(F)F)N1CCC(n2c(=O)[nH]c3ccccc32)CC1	/	.	.	.	.	/	/	/
Cc1ccc(S(=O)(=O)NCCCNC(=O)N2CCOCC2)cc1	.	2.95	.	.	.	.	.	.
COc1ccc(-c2nn(C)c(=O)c3ccccc23)cc1CNC(=O)c1ccco1	/	4.5	/	.	.	16184	.	4044
Nc1nc(Nc2cccc(C(F)(F)F)c2)nc(C(F)(F)F)n1	.	7.98	.	.	.	15108	.	3868
C=C(C)C(=O)N1CC2(CC(c3cccc(NC(=O)CC)c3)=NO2)C[C@H]1C(N)=O (stereo partly specified)	/	/	/	.	/	/	/	/
Nc1nc(-c2cccs2)c(NC(=O)c2ccccc2)s1	.	6.05	.	.	.	14100	.	3544
C=CCN1C(=O)c2oc3ccccc3c(=O)c2C1c1ccc(O)c(OC)c1 (stereo unspecified)	.	8.12	.	/	.	10008	/	.
CN(C)/C=N/C(=S)Nc1ccc(Br)cc1F	.	/	/	.	/	/	/	/
CCc1ccc(CNC(=O)c2cc3c(C)nc4ccccc4c3o2)cc1	.	/	/	.	/	/	/	/
Cc1ccc(OCCN2C(=O)OC(C)(C)C2(C)O)cc1 (stereo unspecified)	.	5.5	.	.	.	7404	.	.
COc1ccccc1-c1nnc(SCC(=O)Nc2nc(-c3ccccc3)cs2)n1C	.	2.9	.	.	.	.	.	.
O=C(Nc1cccnc1)c1cnn2c(C(F)F)cc(C3CC3)nc12	.	5	.	.	.	16636	.	3600
SMILES	Candida biofilm	D1 mod	AP ELISA ortho	hDAT+cocaine	MMP-13 inhibitor	D1 mod confirm	D1 no dopamine	Isoprot counter
CCCCN(c1ccccc1)c1ncnc2nc[nH]c12	.	12	.	.	.	11140	.	3376
CCc1nc(OCCN(CC)CC)c2oc3ccccc3c2n1	.	.	.	.	.	/	/	/
CCOC(=O)CNC(=O)CSc1nc2cccnc2n1C1CCCCC1	.	7.6	.	.	.	13776	/	3452
NC(=O)C1(N2CCCCC2)CCN(c2ccc3nnc(-c4ccccc4)n3n2)CC1	.	11	.	.	.	18940	/	3956
COc1ccc(C(=O)Nc2nccs2)cc1OC	.	.	.	.	.	/	/	/
Cc1csc2nc(CNC(=O)C3CCCCC3)cn12	.	3	.	.	.	.	.	.
CCCc1cc(=O)[nH]c(Nc2ccc(O)cc2)n1	.	/	/	.	/	/	/	/

Screens from PubChem.
